Measured values: the array DNA melting data of Ke et al. (doi:10.1101/2024.01.08.574731)

Columns and labels:
[1] = folding enthalpy; higher = less favourable; fluorescence melt of hairpins on a sequencing array, two-state fit; conditions: sodium 0.088 M
Outline: (§1)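 Library hairpins on a sequenced MiSeq flow cell carried annealed Cy3 and quencher oligos, and their Cy3 fluorescence was imaged in 50 mM Na-HEPES pH 8.0 with 25 mM NaCl, in 2.5 °C steps up to 60 °C. Signals were normalised to Cy3 before quenching and to control constructs. Melting temperature and folding enthalpy were obtained from bootstrapped two-state fits, combined by inverse-variance weighting across four replicates, and the fitted temperatures were then raised by 9.35 °C to match UV melts.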

[2] = melting temperature; fluorescence melt of hairpins on a sequencing array, two-state fit, raised by 9.35 °C to match UV melts; conditions: sodium 0.088 M
Outline: as §1

| Sequence | folding enthalpy [1] [kcal/mol] | Tm [2] [°C] |
| --- | --- | --- |
| GTACTTGGAAACAGGTAC ((((.((....)).)))) | -32.4 | 40.1 |
| GACGACGAAAGTCGGTC ((((((....))).))) | -12.2 | 60.3 |
| GAGCCAGGAAACTGACTC (((.(((....))).))) | -36.8 | 44 |
| GTTGGTGGAAACGCCAAC (((((.(....).))))) | -40 | 54.4 |
| GCCCACGAAAGTGCGGGC ((((((....)))..))) | -28.4 | 55 |
| GGCTCTGGAAACGGAGTC (.(((.(....).))).) | -30.2 | 40 |
| GTCTCAGGAAACTGAGGC (.(((((....))))).) | -37.3 | 51.1 |
| GCCGAGCGAAAGCTATGC ((..(((....)))..)) | -12.5 | 38.8 |
| GATCGCGCCTGCGATC ((((((....)))))) | -26.7 | 69.3 |
| GATGGCGGAAACGCCACC (.(((((....))))).) | -9.71 | 43.6 |
| GCACATGCGAAAGCATGC (((..(((....)))))) | -7.24 | 40.4 |
| GCTGGGCGAAAGCCGCGC ((..(((....)))..)) | -15.3 | 61.4 |
| GATCTGAGCCCAGATC ((((((....)))))) | -29.7 | 47.3 |
| GATCGAGTGTTCGATC ((((((....)))))) | -34.8 | 51.9 |
| GATCCGAGTCCGGATC ((((((....)))))) | -40.2 | 56 |
| GTCCGGGGAAACTCGGGC (.(((.(....).))).) | -21.4 | 47.8 |
| GATCACCGAAAGGTATC (((.(((....)))))) | -15.8 | 34.1 |
| GATCCGTCCCCGGATC ((((((....)))))) | -32.1 | 56.5 |
| GATCCCTGCAGGGATC ((((((....)))))) | -37.8 | 66 |
| GATGCCCGAAAGGGGATC (((.(((....))).))) | -21.9 | 59 |
| GATCCAGTACTGGATC ((((((....)))))) | -47.2 | 57.1 |
| GCAGGGCGAAAGCCTGGC ((..(((....)))..)) | -20.2 | 59.8 |
| GATCGGATTTCCGATC ((((((....)))))) | -36.5 | 57.5 |

| Sequence | folding enthalpy [1] [kcal/mol] | Tm [2] [°C] |
| --- | --- | --- |
| GAATACCCGAAAGGGTTC (((..(((....)))))) | -7.33 | 33 |
| GACCTGGCGAAAGCCGTC (((..(((....)))))) | -5.62 | 34.9 |
| GATCCGCCGGCGGATC ((((((....)))))) | -45.4 | 68.9 |
| GTTTGCGCGAAAGCGAAC (((..(((....)))))) | -12 | 36.5 |
| GATCAGCTCACTGATC ((((((....)))))) | -31.9 | 52.2 |
| GGCGGGTCGAAAGACGCC (((..(((....)))))) | -24.8 | 58 |
| GCGGCGCGAAAGCTCAGC ((.(.((....)).).)) | -19.2 | 56.7 |
| GATCAGCGGACTGATC ((((((....)))))) | -33.9 | 50.3 |
| GCGAACGAAAGTTATCGC ((((((....)))..))) | -23.1 | 44.1 |
| GATCTTAGTGAAGATC ((((((....)))))) | -27.1 | 43.1 |
| GGAGATGCGAAAGCATCC (((..(((....)))))) | -8.76 | 46.6 |
| GCGAGTGGAAACACCCGC (((.(((....))).))) | -26.4 | 51.9 |
| GAGTCGACGAAAGTCCTC (((..(((....)))))) | -9.8 | 26.6 |
| GAAGCTGGAAACAGCTCC (.(((((....))))).) | -13.7 | 39 |
| GATCTGCACTCAGATC ((((((....)))))) | -34.1 | 48.9 |
| GCTACACGAAAGTGGAGC (((.(((....))).))) | -43.5 | 67 |
| GAGAGCGAAAGCTGGCTC ((((((....)))..))) | -13.5 | 37.2 |
| GGACCCGAAAGGGCCTCC ((((((....)))..))) | -14.7 | 57.5 |
| GCCTCGCCGAAAGGCGGC (((..(((....)))))) | -5.04 | 55.4 |
| GTGTCCGAAAGGAAACAC ((((((....)))..))) | -22.4 | 46.5 |
| GGCATAGGAAACTATGTC (.(((((....))))).) | -35 | 45.7 |
| GGTGTGCGAAAGCAACC (((.(((....)))))) | -17 | 52.1 |
| GCATTGCGAAAGCAAAGC ((.((((....)))).)) | -18.6 | 58 |

| Sequence | folding enthalpy [1] [kcal/mol] | Tm [2] [°C] |
| --- | --- | --- |
| GTATACCGAAAGGTTAC (((.(((....)))))) | -17.4 | 40.1 |
| GGCAGGGGAAACTCTGCC (((((.(....).))))) | -48.5 | 57 |
| GACTGCGAAAGCAGAGTC ((((((....)))..))) | -11.8 | 45.1 |
| GATTTGGCGAAAGCCATC (((..(((....)))))) | -6.61 | 26.1 |
| GCCCGCCCGAAAGGGGGC (((..(((....)))))) | -13.2 | 60.2 |
| GGTGTCGAAAGACGTACC ((((((....)))..))) | -19.3 | 41.9 |
| GGTTTCCGAAAGGAGACC (((.(((....))).))) | -51 | 54.4 |
| GATCTCCAGAGAGATC ((((((....)))))) | -38.8 | 52 |
| GGTATCGAAAGATTACC ((((((....))).))) | -24.9 | 37.7 |
| GGCTATTCGAAAGAAGCC (((..(((....)))))) | -25.2 | 37.7 |
| GCGGCGCGAAAGCTACGC (((..((....))..))) | -28.9 | 61.8 |
| GATCTGCAGCCAGATC ((((((....)))))) | -32.6 | 48.9 |
| GCGCGATCGAAAGATCGC (((..(((....)))))) | -6.32 | 60.6 |
| GCACCCGAAAGGGCATGC ((((((....)))..))) | -15 | 41 |
| GGAGTAGAAATACTCC ((((((....)))))) | -32.6 | 52 |
| GATCATTAAATGATC ((((((...)))))) | -28.6 | 44 |
| GCCCGAGGAAACCCGGGC (((((.(....).))))) | -40.6 | 60.6 |
| GCGCCCGGAAACGAGCGC ((((.((....)).)))) | -38.9 | 60 |
| GCCTCCGAAAGGAGAGGC ((((((....)))..))) | -20.4 | 54.8 |
| GCTGTCGAAAGACTCAGC ((((((....)))..))) | -18.7 | 40.5 |
| GATCAAGTGGTTGATC ((((((....)))))) | -27.6 | 41.9 |
| GGACTGGGAAACCAGTCC (((((((....))))))) | -35.3 | 68.5 |
| GTGCACCGAAAGGTCAC (((.(((....)))))) | -26.3 | 52.5 |
